{"source": "ChEMBL document CHEMBL4339255", "about": "“Dimeric Pyranonaphthoquinone Glycosides with Anti-HIV and Cytotoxic Activities from a Soil-Derived Streptomyces” (J Nat Prod, 2019)", "key": {"HL-60": {"test_system": "HL-60", "experiment": "Cytotoxicity in human HL60 cells assessed as reduction in cell viability incubated for 72 hrs by MTS assay", "type": "functional, cell-based", "conditions": "HL-60, 72 h", "how_it_was_run": "(§1)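 Cells plated at 5 × 10^3 per well, left 24 h, then given a range of sample concentrations from DMSO solutions, in triplicate; DMSO-only negative controls, paclitaxel and cisplatin positive controls. After 72 h exposure, MTS added for 2 h at 37 °C, absorbance read at 492 nm, IC50 by the Reed and Muench method.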"}, "MCF7": {"test_system": "MCF7", "experiment": "Cytotoxicity in human MCF7 cells assessed as reduction in cell viability incubated for 72 hrs by MTS assay", "type": "functional, cell-based", "conditions": "MCF7, 72 h", "how_it_was_run": "as §1"}, "[1]": {"test_system": "Human immunodeficiency virus 1", "experiment": "Antiviral activity against HIV1 3B infected in human C8166 cells assessed as inhibition of syncytial cell formation incubated for 72 hrs", "type": "functional, organism-based", "conditions": "Human immunodeficiency virus 1, 3B, C8166, 72 h"}, "[2]": {"experiment": "Therapeutic index, ratio of CC50 for toxicity in C8166 cells to EC50 for antiviral activity against HIV1 3B infected in human C8166 cells", "type": "cell-based", "conditions": "read-out: Ratio CC50/EC50"}, "[3]": {"experiment": "Toxicity in human C8166 cells assessed as reduction in cell viability incubated for 72 hrs by MTT assay", "type": "cell-based"}}}
{"molecule": "COC(=O)C[C@H]1C[C@@]2(S[C@@]34C[C@H](CC(=O)O[C@H]5O[C@@H](C(=O)OC)[C@H](O)[C@@H](O)[C@@H]5O)O[C@@H](C)[C@@]3(O)C(=O)c3c(O)cccc3C4=O)C(=O)c3cccc(O)c3C(=O)[C@]2(O)[C@H](C)O1", "values": [{"measurement": "IC50", "setting": "HL-60", "value": 16.1, "unit": "µM"}, {"measurement": "IC50", "setting": "MCF7", "value": 3.4, "unit": "µM"}]}
{"molecule": "COC(=O)C[C@H]1C[C@@]2(S[C@@]34C[C@H](CC(=O)OC)O[C@@H](C)[C@@]3(O)C(=O)c3c(O[C@H]5O[C@@H](C(=O)O)[C@H](O)[C@@H](O)[C@@H]5O)cccc3C4=O)C(=O)c3cccc(O)c3C(=O)[C@]2(O)[C@H](C)O1", "values": [{"measurement": "EC50", "setting": "[1]", "value": 44.7, "unit": "µM"}, {"measurement": "selectivity ratio", "setting": "[2]", "value": "> 2.2"}, {"measurement": "CC50 at 72 h", "setting": "[3]", "value": "> 100", "unit": "µM"}]}
{"molecule": "COC(=O)C[C@H]1C[C@@]2(S[C@@]34C[C@H](CC(=O)O[C@H]5O[C@@H](C(=O)O)[C@H](O)[C@@H](O)[C@@H]5O)O[C@@H](C)[C@@]3(O)C(=O)c3c(O)cccc3C4=O)C(=O)c3cccc(O)c3C(=O)[C@]2(O)[C@H](C)O1", "values": [{"measurement": "EC50", "setting": "[1]", "value": 9.6, "unit": "µM"}, {"measurement": "selectivity ratio", "setting": "[2]", "value": 5.4}, {"measurement": "CC50 at 72 h", "setting": "[3]", "value": 52, "unit": "µM"}]}
{"molecule": "COC(=O)C[C@H]1C[C@@]2(S[C@@]34C[C@H](CCO[C@H]5O[C@@H](C(=O)OC)[C@H](O)[C@@H](O)[C@@H]5O)O[C@@H](C)[C@@]3(O)C(=O)c3c(O)cccc3C4=O)C(=O)c3cccc(O)c3C(=O)[C@]2(O)[C@H](C)O1", "values": [{"measurement": "EC50", "setting": "[1]", "value": 8.6, "unit": "µM"}, {"measurement": "selectivity ratio", "setting": "[2]", "value": 4.2}, {"measurement": "IC50", "setting": "HL-60", "value": 14.9, "unit": "µM"}, {"measurement": "IC50", "setting": "MCF7", "value": 3.4, "unit": "µM"}, {"measurement": "CC50 at 72 h", "setting": "[3]", "value": 36.4, "unit": "µM"}]}
{"molecule": "COC(=O)C[C@H]1C[C@@]2(S[C@@]34C[C@H](CC(=O)O[C@H]5OC(C(=O)O)=C[C@@H](O)[C@@H]5O)O[C@@H](C)[C@@]3(O)C(=O)c3c(O)cccc3C4=O)C(=O)c3cccc(O)c3C(=O)[C@]2(O)[C@H](C)O1", "values": [{"measurement": "EC50", "setting": "[1]", "value": 2.8, "unit": "µM"}, {"measurement": "selectivity ratio", "setting": "[2]", "value": 22.5}, {"measurement": "IC50", "setting": "HL-60", "value": 9.9, "unit": "µM"}, {"measurement": "IC50", "setting": "MCF7", "value": 1.4, "unit": "µM"}, {"measurement": "CC50 at 72 h", "setting": "[3]", "value": 63.7, "unit": "µM"}]}
{"molecule": "COC(=O)C[C@H]1C[C@@]2(S[C@@]34C[C@H](CCO[C@H]5O[C@@H](C(=O)O)[C@H](O)[C@@H](O)[C@@H]5O)O[C@@H](C)[C@@]3(O)C(=O)c3c(O)cccc3C4=O)C(=O)c3cccc(O)c3C(=O)[C@]2(O)[C@H](C)O1", "values": [{"measurement": "EC50", "setting": "[1]", "value": 9.6, "unit": "µM"}, {"measurement": "selectivity ratio", "setting": "[2]", "value": 5.9}, {"measurement": "CC50 at 72 h", "setting": "[3]", "value": 56.4, "unit": "µM"}]}
{"molecule": "Nc1ccn([C@@H]2CS[C@H](CO)O2)c(=O)n1", "note": "[LAMIVUDINE]", "values": [{"measurement": "EC50", "setting": "[1]", "value": 0.3, "unit": "µM"}, {"measurement": "selectivity ratio", "setting": "[2]", "value": "> 2910"}, {"measurement": "CC50 at 72 h", "setting": "[3]", "value": "> 1000", "unit": "µM"}]}
{"molecule": "CC(=O)O[C@H]1C(=O)[C@@]2(C)[C@H]([C@H](OC(=O)c3ccccc3)[C@]3(O)C[C@H](OC(=O)[C@H](O)[C@@H](NC(=O)c4ccccc4)c4ccccc4)C(C)=C1C3(C)C)[C@]1(OC(C)=O)CO[C@@H]1C[C@@H]2O", "note": "[PACLITAXEL]", "values": [{"measurement": "IC50", "setting": "HL-60", "value": "< 0.008", "unit": "µM"}, {"measurement": "IC50", "setting": "MCF7", "value": "< 0.008", "unit": "µM"}]}
